Columns and labels:
[1] = tested on: patients with type 2 diabetes inadequately controlled on metformin; test: HbA1c, phase 2 trial LIBERATE 204; type: in vivo, human
Procedure, shortened: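 HbA1c was assessed at week 17, after 16 weeks of double-blind sc treatment on background metformin. Dosing was 4 mg weekly for 4 weeks, 8 mg on day 29, then the assigned dose every 28 days; placebo was matched. The proportion reaching HbA1c <53 mmol/mol (<7%) was compared with placebo by Fisher's exact test in the full analysis set.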

[2] = tested on: patients with type 2 diabetes inadequately controlled on metformin; test: Fasting plasma glucose; type: in vivo, human; details: mean (SD)
Procedure, shortened: (§1)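 Adults 18–<75 y with T2D on stable metformin (≥1500 mg/d or maximum tolerated dose) had HbA1c 53–86 mmol/mol and BMI <40. They received double-blind sc test compound or placebo (0.53 mL prefilled syringe): 4 mg weekly on days 1, 8, 15 and 22, 8 mg on day 29, then the assigned dose on days 57 and 85. Measured at baseline and week 17 in the full analysis set; change analysed by MMRM (LS means, 95.1% CIs).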

[3] = tested on: patients with type 2 diabetes inadequately controlled on metformin; test: Seven-point glucose profile; type: in vivo, human; details: full analysis set n = 52, mean (SD)
Procedure, shortened: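 Patients self-measured glucose with a provided glucometer for a seven-point profile: 90 min pre- and postprandial readings plus bedtime, recorded in a diary. Mean daily glucose was derived from this profile. Dosing was double-blind sc, with metformin continued: 4 mg weekly ×4, 8 mg on day 29, then the assigned monthly dose on days 57 and 85. Full analysis set; change to week 17 analysed by MMRM with 95.1% CIs.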

[4] = tested on: patients with type 2 diabetes inadequately controlled on metformin; test: Body weight, LIBERATE 204; type: in vivo, human; details: mean (SD)
Procedure, shortened: as §1

[5] = tested on: patients with type 2 diabetes inadequately controlled on metformin; test: Treatment-emergent adverse events and hypoglycaemia, LIBERATE 204; type: in vivo, human
Procedure, shortened: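 Safety set comprised all patients receiving any study drug, grouped by treatment actually received; analysed descriptively. TEAEs were adverse events starting or worsening on or after the first dose. Hypoglycaemia AEs required confirmed blood glucose <3.9 mmol/L (<70 mg/dL), coded by MedDRA 16.1. Injection-site reactions and symptomatic hypoglycaemic episodes came from patient diaries. Dosing was double-blind sc on background metformin.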

[6] = tested on: patients with type 2 diabetes inadequately controlled on metformin; test: Anti-efpeglenatide antibodies, enzyme-linked immunosorbent assay; type: in vivo, human; details: log 2-expressed titre of at least 2
Procedure, shortened: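 Anti-drug antibodies in patient blood samples were detected by ELISA with an absorbance plate read-out, validated at a central laboratory. Treatment-emergent antibodies were evaluated in the safety set of patients on double-blind sc dosing with background metformin.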

[7] = tested on: patients with type 2 diabetes inadequately controlled on metformin; test: Neutralizing antibodies, cell-based cAMP-Glo assay; type: in vivo, human; details: any patient at any time
Procedure, shortened: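 Neutralizing activity of anti-drug antibodies in patient samples was tested in a cell-based assay. Antibody-mediated inhibition of intracellular cAMP was read by cAMP-Glo luminescence; the assay was validated at a central laboratory. Patients received double-blind sc test compound or placebo.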

[8] = tested on: patients with type 2 diabetes inadequately controlled on metformin; test: Vital signs, LIBERATE 204; type: in vivo, human; details: any post-baseline time point from week 2 to week 17 or at follow-up (week 23)
[9] = tested on: patients with T2D who were drug-naïve or on metformin; details: 4 mg once weekly; 12 weeks; EXCEED; cited from earlier work
[10] = 8 mg once monthly sc, full analysis set n = 52
[11] = 12 mg once monthly sc, full analysis set n = 52
[12] = 16 mg once monthly sc, full analysis set n = 52
[13] = overall (8, 12 and 16 mg once monthly sc), full analysis set n = 156
[14] = 8 mg once monthly sc, safety set n = 52
[15] = 12 mg once monthly sc, safety set n = 52
[16] = 16 mg once monthly sc, safety set n = 53
[17] = overall (8, 12 and 16 mg once monthly sc), safety set n = 157

efpeglenatide
Patients with HbA1c <53 mmol/mol (7%) at Week 17 [1, 10]: 26 (50.0) n (%)
Patients with HbA1c <53 mmol/mol (7%) at Week 17 [1, 11]: 26 (50.0) n (%)
Patients with HbA1c <53 mmol/mol (7%) at Week 17 [1, 12]: 24 (46.2) n (%)
Patients with HbA1c <53 mmol/mol (7%) at Week 17 [1, 13]: 76 (48.7) n (%)
FPG at Week 17 [2, 10]: 7.86 (2.28) mmol/L
FPG at Week 17 [2, 11]: 8.09 (2.28) mmol/L
FPG at Week 17 [2, 12]: 7.76 (1.93) mmol/L
FPG at Week 17 [2, 13]: 7.90 (2.16) mmol/L
Mean daily glucose at Week 17 ([3]; 8 mg once monthly sc): 8.76 (2.13) mmol/L
Mean daily glucose at Week 17 ([3]; 12 mg once monthly sc): 8.89 (2.50) mmol/L
Mean daily glucose at Week 17 ([3]; 16 mg once monthly sc): 8.49 (1.43) mmol/L
Body weight at Week 17 [4, 10]: 89.98 (18.12) kg
Body weight at Week 17 [4, 11]: 91.87 (15.31) kg
Body weight at Week 17 [4, 12]: 85.72 (15.58) kg
Body weight at Week 17 [4, 13]: 89.26 (16.49) kg
Any TEAE [5, 14]: 43 (82.7) n (%)
Any TEAE leading to discontinuation [5, 14]: 6 (11.5) n (%)
Injection-site reaction [5, 14]: 4 (7.7) n (%)
SAEs: Any [5, 14]: 0 (0.0) n (%)
SAEs: GI disorders [5, 14]: 0 (0.0) n (%)
SAEs: Injury, poisoning and procedural complications [5, 14]: 0 (0.0) n (%)
SAEs: Neoplasms: benign, malignant and unspecified [5, 14]: 0 (0.0) n (%)
SAEs: Nervous system disorders [5, 14]: 0 (0.0) n (%)
SAEs: Psychiatric disorders [5, 14]: 0 (0.0) n (%)
TEAE: Diarrhoea [5, 14]: 9 (17.3) n (%)
TEAE: GI disorders [5, 14]: 26 (50.0) n (%)
TEAE: Nausea [5, 14]: 14 (26.9) n (%)
TEAE: Vomiting [5, 14]: 8 (15.4) n (%)
Any TEAE [5, 15]: 43 (82.7) n (%)
Any TEAE leading to discontinuation [5, 15]: 7 (13.5) n (%)
Injection-site reaction [5, 15]: 4 (7.7) n (%)
SAEs: Any [5, 15]: 5 (9.6) n (%)
SAEs: GI disorders [5, 15]: 1 (1.9) n (%)
SAEs: Injury, poisoning and procedural complications [5, 15]: 1 (1.9) n (%)
SAEs: Neoplasms: benign, malignant and unspecified [5, 15]: 1 (1.9) n (%)
SAEs: Nervous system disorders [5, 15]: 1 (1.9) n (%)
SAEs: Psychiatric disorders [5, 15]: 1 (1.9) n (%)
TEAE: Diarrhoea [5, 15]: 8 (15.4) n (%)
TEAE: GI disorders [5, 15]: 29 (55.8) n (%)
TEAE: Nausea [5, 15]: 24 (46.2) n (%)
TEAE: Vomiting [5, 15]: 13 (25.0) n (%)
Any TEAE [5, 16]: 43 (81.1) n (%)
Any TEAE leading to discontinuation [5, 16]: 8 (15.1) n (%)
Injection-site reaction [5, 16]: 2 (3.8) n (%)
SAEs: Any [5, 16]: 3 (5.7) n (%)
SAEs: GI disorders [5, 16]: 0 (0.0) n (%)
SAEs: Injury, poisoning and procedural complications [5, 16]: 1 (1.9) n (%)
SAEs: Neoplasms: benign, malignant and unspecified [5, 16]: 1 (1.9) n (%)
SAEs: Nervous system disorders [5, 16]: 1 (1.9) n (%)
SAEs: Psychiatric disorders [5, 16]: 0 (0.0) n (%)
TEAE: Diarrhoea [5, 16]: 11 (20.8) n (%)
TEAE: GI disorders [5, 16]: 31 (58.5) n (%)
TEAE: Nausea [5, 16]: 23 (43.4) n (%)
TEAE: Vomiting [5, 16]: 17 (32.1) n (%)
Hypoglycaemia TEAEs (blood glucose ≤3.9 mmol/L [≤70 mg/dL]) ([5]; any group): No hypoglycaemia TEAEs
AEs of acute or chronic pancreatitis ([5]; during the study): No AEs of acute or chronic pancreatitis were reported
Deaths ([5]; during the study): No deaths
Any TEAE [5, 17]: 129 (82.2) n (%)
Any TEAE leading to discontinuation [5, 17]: 21 (13.4) n (%)
Injection-site reaction [5, 17]: 10 (6.4) n (%)
SAEs: Any [5, 17]: 8 (5.1) n (%)
SAEs: GI disorders [5, 17]: 1 (0.6) n (%)
SAEs: Injury, poisoning and procedural complications [5, 17]: 2 (1.3) n (%)
SAEs: Neoplasms: benign, malignant and unspecified [5, 17]: 2 (1.3) n (%)
SAEs: Nervous system disorders [5, 17]: 2 (1.3) n (%)
SAEs: Psychiatric disorders [5, 17]: 1 (0.6) n (%)
TEAE: Diarrhoea [5, 17]: 28 (17.8) n (%)
TEAE: GI disorders [5, 17]: 86 (54.8) n (%)
TEAE: Nausea [5, 17]: 61 (38.9) n (%)
TEAE: Vomiting [5, 17]: 38 (24.2) n (%)
Antibody formation: Treatment-emergent (titre ≥2) [6, 14]: 5 (9.6) n (%)
Antibody formation: Treatment-emergent (titre ≥2) [6, 15]: 6 (11.5) n (%)
Antibody formation: Treatment-emergent (titre ≥2) [6, 16]: 4 (7.5) n (%)
Neutralizing antibodies [7]: no neutralizing antibodies were detected
Mean changes from baseline in heart rate, temperature, systolic blood pressure or diastolic blood pressure [8]: no meaningful mean changes
HbA1c reduction from baseline compared with once-daily liraglutide [9]: non‐inferior
